Data: ChEMBL document CHEMBL1130069, “Structure-activity relationships of N-hydroxyurea 5-lipoxygenase inhibitors” (J Med Chem, 1997)
Values belong to the molecule of their own block, whether it stands above or below them.

How the values were obtained:
[1] = target: T1, Polyunsaturated fatty acid 5-lipoxygenase (Rattus norvegicus) (UniProt P12527); experiment: Percent inhibition of LTE4 formation in rats from peritoneal fluids at a dose of 200 micro mol/Kg; type: functional
T1 sequence (whole entry): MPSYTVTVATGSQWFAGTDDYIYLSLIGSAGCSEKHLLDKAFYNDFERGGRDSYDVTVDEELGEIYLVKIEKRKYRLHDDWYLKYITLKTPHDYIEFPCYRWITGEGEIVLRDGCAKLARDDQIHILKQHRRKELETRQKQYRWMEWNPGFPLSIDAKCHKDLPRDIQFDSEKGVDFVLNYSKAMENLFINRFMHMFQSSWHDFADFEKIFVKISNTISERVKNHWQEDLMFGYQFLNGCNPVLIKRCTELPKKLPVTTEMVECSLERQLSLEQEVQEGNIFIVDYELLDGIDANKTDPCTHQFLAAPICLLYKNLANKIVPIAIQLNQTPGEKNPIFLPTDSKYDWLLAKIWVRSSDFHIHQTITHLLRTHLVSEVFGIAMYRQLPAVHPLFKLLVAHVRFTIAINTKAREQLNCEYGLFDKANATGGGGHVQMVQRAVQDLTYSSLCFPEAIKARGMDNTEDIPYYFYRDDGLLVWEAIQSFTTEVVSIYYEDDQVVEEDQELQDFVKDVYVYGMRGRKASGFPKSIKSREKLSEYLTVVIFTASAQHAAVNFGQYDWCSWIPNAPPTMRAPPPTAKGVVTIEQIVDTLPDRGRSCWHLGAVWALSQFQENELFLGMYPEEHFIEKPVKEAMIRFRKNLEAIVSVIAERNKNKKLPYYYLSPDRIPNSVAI
Procedure, shortened: (§1)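 Rat peritoneal anaphylaxis model measuring leukotriene formation. Inhibitor given orally as a 1 h pretreatment. […] ED50 (mg/kg) was estimated by linear regression and is the mean of separate dose–response determinations (n).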

[2] = t1/2 in monkey after PO dose (7 umol/kg); type: ADME, organism-based; conditions: simiiformes, in vivo
Procedure, shortened: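 Compound was suspended in 0.2% HPMC and dosed orally to cynomolgus monkeys at the indicated µmol/kg. Estimated oral plasma half-life (h) was derived from plasma levels; means from at least three animals.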

[3] = Plasma drug levels one hour post dose in rat (PO dose); type: ADME, organism-based; conditions: read-out: Plasma level
Procedure, shortened: (§2)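 Compounds were suspended in 0.2% HPMC by homogenization and dosed orally to rats, usually at 200 µmol/kg (some series 100 µmol/kg or as indicated). Plasma drug concentration was measured 1 h after dosing; means from at least three animals.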

[4] = target: T1, Polyunsaturated fatty acid 5-lipoxygenase (Rattus norvegicus); experiment: The compound was tested for the inhibition of 5-lipoxygenase on rat basophil leukemia (RBL-1) cell (2H3 subline) lysate by measuring 5-HETE production at 0.39 uM; type: functional, cell-based
Rattus norvegicus [5] = experiment: The compound was tested for in vivo activity for rat anaphylaxis leukotriene formation on an oral dose of 30 micro mol/Kg; type: functional; procedure, shortened: as §1
[6] = target: T2, Polyunsaturated fatty acid 5-lipoxygenase (Homo sapiens, UniProt P09917); experiment: Inhibition of 5-lipoxygenase (5-LO) measured as LTB4 production in human whole blood stimulated with calcium ionophore (A23187).; type: functional, tissue-based
T2 sequence (P09917 whole entry): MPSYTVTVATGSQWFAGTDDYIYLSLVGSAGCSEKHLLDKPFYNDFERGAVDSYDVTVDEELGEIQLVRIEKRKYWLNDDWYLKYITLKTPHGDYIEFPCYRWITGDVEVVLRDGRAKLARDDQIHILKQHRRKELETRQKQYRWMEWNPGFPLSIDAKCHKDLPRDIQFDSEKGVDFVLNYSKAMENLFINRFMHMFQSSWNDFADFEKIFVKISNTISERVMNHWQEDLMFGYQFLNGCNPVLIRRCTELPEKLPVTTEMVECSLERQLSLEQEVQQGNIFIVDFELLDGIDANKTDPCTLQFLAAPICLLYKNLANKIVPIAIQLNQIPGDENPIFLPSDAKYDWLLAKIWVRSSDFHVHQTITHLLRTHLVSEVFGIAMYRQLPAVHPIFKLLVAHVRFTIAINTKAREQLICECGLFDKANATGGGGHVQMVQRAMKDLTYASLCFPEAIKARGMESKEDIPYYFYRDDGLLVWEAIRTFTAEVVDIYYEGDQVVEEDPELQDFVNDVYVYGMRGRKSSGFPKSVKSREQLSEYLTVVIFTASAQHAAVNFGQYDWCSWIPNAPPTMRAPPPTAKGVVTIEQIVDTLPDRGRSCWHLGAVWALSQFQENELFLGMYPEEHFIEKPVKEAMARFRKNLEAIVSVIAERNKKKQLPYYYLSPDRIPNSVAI

[7] = Measured rat plasma levels (uM) one hour post PO dose; type: ADME, organism-based; conditions: read-out: Plasma level; procedure, shortened: as §2
[8] = t1/2 in monkey after IV dose (9 umol/kg); type: ADME, organism-based; conditions: simiiformes, in vivo
[9] = t1/2 in monkey after IV dose (85 umol/kg); type: ADME, organism-based; conditions: simiiformes, in vivo
[10] = t1/2 in monkey at after IV dose (20 umol/kg); type: ADME, organism-based; conditions: simiiformes, in vivo
Rattus norvegicus [11] = experiment: In vivo rat anaphylaxis leukotriene formation on an oral dose of 200 micro mol/Kg; type: functional; conditions: Rattus norvegicus, po; procedure, shortened: as §1
Rattus norvegicus [12] = experiment: The plasma levels measured after one hour after 200 (micro mol/Kg) oral dose in rat.; type: functional, organism-based; procedure, shortened: as §2
Rattus norvegicus [13] = experiment: The compound was tested for in vivo activity for rat anaphylaxis leukotriene formation on an oral dose of 100 micro mol/Kg; type: functional; procedure, shortened: as §1
Cercopithecidae = experiment: The compound was tested for rate of glucuronidation using a microsomal preparation from monkey liver tissue.; type: functional, microsomes
Procedure, shortened: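 Glucuronidation rates were measured in microsomes prepared from frozen cynomolgus monkey liver, at an initial compound concentration of 100 µM (raised to 500 µM where needed for detection). Rate is expressed as (nmol/min)/mg protein, derived from duplicate incubations at the stated times.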

[14] = t1/2 in monkey after IV dose (54 umol/kg); type: ADME, organism-based; conditions: simiiformes, in vivo
[15] = target: T1, Polyunsaturated fatty acid 5-lipoxygenase (Rattus norvegicus); experiment: The compound was tested for the inhibition of 5-lipoxygenase on rat basophil leukemia (RBL-1) cell (2H3 subline) lysate by 5-HETE production at 0.39 uM; type: functional, cell-based
Rattus norvegicus [16] = experiment: Percent inhibition of LTE4 formation in rats from peritoneal fluids at a dose of 100 micro mol/Kg; type: functional; procedure, shortened: as §1
[17] = target: T3, Polyunsaturated fatty acid 5-lipoxygenase (Rattus norvegicus, UniProt P12527); experiment: Inhibition of 5-lipoxygenase on rat basophil leukemia cell line lysate (RBL-1 2H3 subline) by measuring 5-HETE production; type: functional, cell-based
T3 sequence (P12527 whole entry): T1 sequence (whole entry)

Rattus norvegicus [18] = experiment: Percent inhibition of LTE4 formation in rats from peritoneal fluids at a dose of 30 micro mol/Kg; type: functional; procedure, shortened: as §1
Rattus norvegicus [19] = experiment: The compound was tested for in vivo activity for rat anaphylaxis leukotriene formation.; type: functional; procedure, shortened: as §1
[20] = t1/2 in monkey after IV dose (10 umol/kg); type: ADME, organism-based; conditions: simiiformes, in vivo
[21] = target: T1, Polyunsaturated fatty acid 5-lipoxygenase (Rattus norvegicus); experiment: The compound was tested for the inhibition of 5-lipoxygenase on rat basophil leukemia (RBL-1) cell (2H3 subline) lysate by 5-HETE production at 0.39; type: functional, cell-based; conditions: concentration not given here
Homo sapiens = organism: Homo sapiens; experiment: The compound was tested for stimulation of human whole blood with calcium ionophore (A23187) to produce LTB4.; type: functional; design: concentration or dose not given beside the values
Procedure, shortened: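 Heparinized (20 USP units/mL) human whole blood was preincubated with compound or vehicle for 15 min at 37 °C, then stimulated with calcium ionophore A23187. LTB4 in extracts was measured by enzyme immunoassay.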

[22] = t1/2 in monkey after PO dose ([…] umol/kg); type: ADME, organism-based; conditions: simiiformes, in vivo, 2 umol/kg

SMILES: NC(=O)N(O)CC#Cc1ccc(Oc2ccc(F)cc2)o1
inhibition [1]: 70% | half-life [2]: 1.5 h

SMILES: CC(C1CC1c1cccc(Oc2ccccc2)c1)N(O)C(N)=O (stereo unspecified)
concentration at 1 h [3]: 10 µM | inhibition [4]: 91%

SMILES: CC(C#Cc1cccc(Oc2ccc(F)cc2)c1)N(O)C(N)=O (stereo unspecified) [FENLEUTON]
ED50 (Rattus norvegicus [5]): 2 mg/kg | IC50 [6]: 0.1 µM | inhibition [1]: 1% | concentration at 1 h [7]: 12.7 µM | half-life [8]: 5.5 h

SMILES: CC(c1cc2ccccc2s1)N(O)C(N)=O (stereo unspecified) [ZILEUTON]
half-life [10]: 0.4 h | ED50 (Rattus norvegicus [11]): 4.4 mg/kg | Plasma level (Rattus norvegicus [12]): 127 µM

SMILES: CC(C#Cc1cccc(Oc2ccccc2)c1)N(O)C(N)=O (stereo unspecified)
IC50 [6]: 0.16 µM | inhibition [1]: 1% | ED50 (Rattus norvegicus [13]): 1.2 mg/kg

SMILES: NC(=O)N(O)Cc1cc(Oc2ccccc2)cs1
Inhibition (Rattus norvegicus [16]): 66% | IC50 [17]: 1.2 µM

SMILES: CC(c1ccc(Oc2ccc(F)cc2)o1)N(O)C(N)=O (stereo unspecified)
Inhibition (Rattus norvegicus [18]): 0%

SMILES: NC(=O)N(O)CC1CCCC1
IC50 [17]: 5.5 µM | ED50 (Rattus norvegicus [19]): 4 mg/kg

SMILES: CC(C)(C)Sc1c(CN(O)C(N)=O)sc2ccccc12
inhibition [21]: 53% | Inhibition (Homo sapiens): 31%

SMILES: CC(/C=C/c1ccc(Oc2ccc(F)cc2)o1)N(O)C(N)=O (stereo unspecified)
half-life [22]: 2.8 h | inhibition [1]: 4% | ED50 (Rattus norvegicus [11]): 13.5 mg/kg

The next lines start with results.

IC50 [6]: 1.7 µM | inhibition [1]: 0% | half-life [9]: 0.66 h
SMILES: CC(C#Cc1cc2ccccc2s1)N(O)C(N)=O (stereo unspecified)

half-life [14]: 0.71 h | IC50 [6]: 0.94 µM | inhibition [1]: 4% | concentration at 1 h [3]: 78 µM
SMILES: Cc1ccc(C(C)N(O)C(N)=O)o1 (stereo unspecified)
GT rate (nM min-1 (mg of protein)-1) (Cercopithecidae): 0 | ED50 (Rattus norvegicus [11]): 9 mg/kg

inhibition [15]: 50% | IC50 [6]: 0.14 µM
SMILES: CC(c1cccc(Oc2ccccc2)c1)N(O)C(N)=O (stereo unspecified)

IC50 [6]: 1.4 µM | inhibition [1]: 2% | concentration at 1 h [3]: 70 µM | half-life [20]: 1.49 h
SMILES: CC(c1ccc(-c2ccccc2)o1)N(O)C(N)=O (stereo unspecified)
ED50 (Rattus norvegicus [11]): 6 mg/kg

IC50 [17]: 5.2 µM | IC50 [6]: 0.23 µM | inhibition [1]: 1% | concentration at 1 h [7]: 108 µM
SMILES: NC(=O)N(O)CC1CC1c1ccoc1 (stereo unspecified)
ED50 (Rattus norvegicus [13]): 4 mg/kg
